Results taken from ChEMBL document CHEMBL1156247, “Synthesis and anti-HIV-1 integrase activity of modified dinucleotides” (Eur J Med Chem, 2009).
The source made the active and inactive calls. The calls are words filed in the database; no cut-off is given here.

Key:
[1] = target: Human immunodeficiency virus type 1 integrase (Human immunodeficiency virus 1, UniProt Q7ZJM1); assay: Inhibition of recombinant HIV1 integrase 3^-end processing and strand transfer activity after 1 hr
In short: (§1)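 Recombinant HIV-1 integrase (100 nM) with 12.5 nM 21-mer double-stranded DNA substrate in 10 mM HEPES pH 7.2, 1 mM DTT, 7.5 mM MgCl₂, 1 hr at 37 °C. Compound was titrated from 300 nM upward; an EDTA (10 mM) lane and a no-drug lane were included. 3′-processed and strand-transfer products were resolved on denaturing 18% acrylamide/urea gels.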

[2] = target: Human immunodeficiency virus type 1 integrase (Human immunodeficiency virus 1) (UniProt Q7ZJM1); assay: Inhibition of recombinant HIV1 integrase 3^-end processing and strand transfer activity at 300 uM to 300 nM after 1 hr by PAGE analysis; in short: as §1
Sequence of Human immunodeficiency virus type 1 integrase (Human immunodeficiency virus 1) (Q7ZJM1 as listed by the source): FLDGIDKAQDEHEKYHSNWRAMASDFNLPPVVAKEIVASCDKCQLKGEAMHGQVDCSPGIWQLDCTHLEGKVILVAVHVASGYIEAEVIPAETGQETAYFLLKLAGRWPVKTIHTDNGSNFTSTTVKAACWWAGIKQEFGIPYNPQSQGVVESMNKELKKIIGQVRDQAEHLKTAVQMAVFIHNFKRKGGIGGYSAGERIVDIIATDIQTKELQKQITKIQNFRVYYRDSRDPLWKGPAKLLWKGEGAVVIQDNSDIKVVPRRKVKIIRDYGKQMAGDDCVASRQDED

[3] = target: Human immunodeficiency virus type 1 integrase (Human immunodeficiency virus 1) (UniProt Q7ZJM1); assay: Ratio of D-d-5^ CpA3^ IC50 to compound IC50 for recombinant HIV1 integrase 3^-end processing and strand transfer activity

Sequence of Human immunodeficiency virus type 1 integrase (Q7ZJM1 whole entry): as the sequence (Q7ZJM1 as listed by the source) above

In the case of Nc1ccn([C@H]2C[C@H](OP(=O)(O)OC[C@H]3O[C@@H](n4cnc5c(N)ncnc54)C[C@@H]3OP(=O)(O)O)[C@@H](COP(=O)(O)OCCCCCCNCc3ccc4c5cccc6cccc(c7cccc3c74)c65)O2)c(=O)n1, the IC50 [1] is reported as 1.8 µM and the Activity [2] is reported as “Active”.

An IC50 [1] greater than 340 µM was found for N=C(N)NCCCCNc1ccn([C@H]2C[C@H](OP(=O)(O)OC[C@H]3O[C@@H](n4cnc5c(N)ncnc54)C[C@@H]3O)[C@@H](CO)O2)c(=O)n1 in this work.

An IC50 [1] of no less than 340 µM was found for Nc1ccn([C@@H]2C[C@@H](O)[C@H](COP(=O)(O)O[C@@H]3C[C@@H](n4cnc5c(N)ncnc54)O[C@H]3CO)O2)c(=O)n1 in this work.

An IC50 [1] greater than 340 µM was found for N=C(N)NCCCCCCNc1ccn([C@H]2C[C@H](OP(=O)(O)OC[C@H]3O[C@@H](n4cnc5c(N)ncnc54)C[C@@H]3O)[C@@H](CO)O2)c(=O)n1 in this work.

An IC50 [1] of 340 µM was found for Nc1ccn([C@H]2C[C@H](OP(=O)(O)OC[C@H]3O[C@@H](n4cnc5c(N)ncnc54)C[C@@H]3O)[C@@H](CO)O2)c(=O)n1 in this work.

An IC50 [1] greater than 100 µM was found for Nc1ccn([C@H]2C[C@H](OP(=O)(O)OC[C@H]3O[C@@H](n4cnc5c(N)ncnc54)C[C@@H]3OP(=O)(O)NCCCO)[C@@H](COP(=O)(O)O)O2)c(=O)n1 in this work.

Nc1ccn([C@H]2C[C@H](OP(=O)(O)OC[C@H]3O[C@@H](n4cnc5c(N)ncnc54)C[C@@H]3OP(=O)(O)O)[C@@H](COP(=O)(O)OCCCCCCNC(=O)c3ccc4c(c3)C(=O)c3cc(C(=O)NCCCCCCO)ccc3C4=O)O2)c(=O)n1 (stereo in doubt; 29) [listing 1 of 2 here] was tested, and the Activity [2] was “Active”.

An IC50 [1] of 13.4 µM was found for Nc1ccn([C@H]2C[C@H](OP(=O)(O)OC[C@H]3O[C@@H](n4cnc5c(N)ncnc54)C[C@@H]3OP(=O)(O)O)[C@@H](COP(=O)(O)SCCCCCC(=O)Nc3ccc(N)c4c3C(=O)c3ccccc3C4=O)O2)c(=O)n1 in this work.

An IC50 [1] of 13.9 µM was found for Nc1ccn([C@H]2C[C@H](OP(=O)(O)OC[C@H]3O[C@@H](n4cnc5c(N)ncnc54)C[C@@H]3OP(=O)(O)O)[C@@H](COP(=O)(O)SCCCCCC(=O)Nc3cccc4c3C(=O)c3ccccc3C4=O)O2)c(=O)n1 in this work.

For COc1ccc2nc3cc(Cl)ccc3c(NCCCCCCOP(=O)(O)OC[C@H]3O[C@@H](n4ccc(N)nc4=O)C[C@@H]3OP(=O)(O)OC[C@H]3O[C@@H](n4cnc5c(N)ncnc54)C[C@@H]3OP(=O)(O)O)c2c1, the IC50 [1] was 13.2 µM and the Activity [2] was “Active”.

An IC50 [1] of no less than 340 µM was found for N=C(N)NCCCCNP(=O)(OC[C@H]1O[C@@H](n2cnc3c(N)ncnc32)C[C@@H]1O)O[C@H]1C[C@H](n2ccc(N)nc2=O)O[C@@H]1CO (stereo not given in full) in this work.

An IC50 [1] of no less than 340 µM was found for Nc1ccn([C@H]2C[C@H](OP(=O)(S)OC[C@H]3O[C@@H](n4cnc5c(N)ncnc54)C[C@@H]3O)[C@@H](CO)O2)c(=O)n1 (stereo not given in full) in this work.

An IC50 [1] of no less than 340 µM was found for Nc1ccn([C@@H]2C[C@@H](OP(=O)(O)OC[C@@H]3O[C@H](n4cnc5c(N)ncnc54)C[C@H]3O)[C@H](CO)O2)c(=O)n1 (single isomer, unassigned) in this work.

An IC50 [1] greater than 340 µM was found for NCCCCCCNc1ccn([C@H]2C[C@H](OP(=O)(O)OC[C@H]3O[C@@H](n4cnc5c(N)ncnc54)C[C@@H]3O)[C@@H](CO)O2)c(=O)n1 in this work.

An IC50 [1] of no less than 340 µM was found for Nc1ccn([C@H]2C[C@H](O)[C@@H](COP(=O)(S)OC[C@H]3O[C@@H](n4cnc5c(N)ncnc54)C[C@@H]3O)O2)c(=O)n1 (stereo not given in full) in this work.

An IC50 [1] greater than 100 µM was found for Nc1ccn([C@H]2C[C@H](OP(=O)(O)OC[C@H]3O[C@@H](n4cnc5c(N)ncnc54)C[C@@H]3OP(=O)(O)NCCCCCCCCCCCCO)[C@@H](COP(=O)(O)O)O2)c(=O)n1 in this work.

An IC50 [1] of 110 µM and a Ratio IC50 [3] of 3 were found for Nc1ccn([C@H]2C[C@H](OP(=O)(S)O[C@H]3C[C@H](n4cnc5c(N)ncnc54)O[C@@H]3CO)[C@@H](CO)O2)c(=O)n1 (stereo not given in full) in this work.

An IC50 [1] of 100 µM and a Ratio IC50 [3] of 3 were found for N=C(N)NCCCCNP(=O)(O[C@H]1C[C@H](n2ccc(N)nc2=O)O[C@@H]1CO)O[C@H]1C[C@H](n2cnc3c(N)ncnc32)O[C@@H]1CO (stereo not given in full) in this work.

An IC50 [1] greater than 340 µM was found for NCCCCCNc1ccn([C@H]2C[C@H](OP(=O)(O)OC[C@H]3O[C@@H](n4cnc5c(N)ncnc54)C[C@@H]3O)[C@@H](CO)O2)c(=O)n1 in this work.

An IC50 [1] greater than 1000 µM was found for NCCCCNc1ccn([C@H]2C[C@H](OP(=O)(O)OC[C@H]3O[C@@H](n4cnc5c(N)ncnc54)C[C@@H]3O)[C@@H](CO)O2)c(=O)n1 in this work.

An IC50 [1] of 21 µM was found for Nc1ccn([C@H]2C[C@H](OP(=O)(O)OC[C@H]3O[C@@H](n4cnc5c(N)ncnc54)C[C@@H]3OP(=O)(O)O)[C@@H](COP(=O)(O)OCCCCCCNC(=O)c3ccc4c(c3)C(=O)c3cc(C(=O)NCCCCCCO)ccc3C4=O)O2)c(=O)n1 (stereo in doubt; 28) in this work.

An IC50 [1] greater than 100 µM was found for COc1ccc2nc3cc(Cl)ccc3c(NCCC[N+](C)(C)CCCSP(=O)(O)O[C@H]3C[C@H](n4cnc5c(N)ncnc54)O[C@@H]3COP(=O)([O-])O[C@H]3C[C@H](n4ccc(N)nc4=O)O[C@@H]3COP(=O)(O)O)c2c1 in this work.

An IC50 [1] greater than 100 µM was found for COc1ccc2nc3cc(Cl)ccc3c(NCCCCCCSP(=O)(O)O[C@H]3C[C@H](n4cnc5c(N)ncnc54)O[C@@H]3COP(=O)(O)O[C@H]3C[C@H](n4ccc(N)nc4=O)O[C@@H]3COP(=O)(O)O)c2c1 in this work.

An IC50 [1] of 100 µM and a Ratio IC50 [3] of 3 were found for N=C(N)NCCCCNP(=O)(OC[C@H]1O[C@@H](n2ccc(N)nc2=O)C[C@@H]1O)OC[C@H]1O[C@@H](n2cnc3c(N)ncnc32)C[C@@H]1O (stereo not given in full) in this work.

An IC50 [1] greater than 1000 µM was found for NCCCNc1ccn([C@H]2C[C@H](OP(=O)(O)OC[C@H]3O[C@@H](n4cnc5c(N)ncnc54)C[C@@H]3O)[C@@H](CO)O2)c(=O)n1 in this work.

An IC50 [1] greater than 100 µM was found for NCCCCCCNP(=O)(O)O[C@H]1C[C@H](n2cnc3c(N)ncnc32)O[C@@H]1COP(=O)(O)O[C@H]1C[C@H](n2ccc(N)nc2=O)O[C@@H]1COP(=O)(O)O in this work.

An IC50 [1] of no less than 340 µM was found for NCCCCNP(=O)(OC[C@H]1O[C@@H](n2cnc3c(N)ncnc32)C[C@@H]1O)O[C@H]1C[C@H](n2ccc(N)nc2=O)O[C@@H]1CO (stereo not given in full) in this work.

An IC50 [1] greater than 1000 µM was found for NCCNc1ccn([C@H]2C[C@H](OP(=O)(O)OC[C@H]3O[C@@H](n4cnc5c(N)ncnc54)C[C@@H]3O)[C@@H](CO)O2)c(=O)n1 in this work.

An IC50 [1] of 102 µM and a Ratio IC50 [3] of 3 were found for NCCCCNP(=O)(OC[C@H]1O[C@@H](n2ccc(N)nc2=O)C[C@@H]1O)OC[C@H]1O[C@@H](n2cnc3c(N)ncnc32)C[C@@H]1O (stereo not given in full) in this work.

An IC50 [1] greater than 100 µM was found for COc1ccc2nc3cc(Cl)ccc3c(NCCC[N+](C)(C)CCCSP(=O)(O)OC[C@H]3O[C@@H](n4ccc(N)nc4=O)C[C@@H]3OP(=O)([O-])OC[C@H]3O[C@@H](n4cnc5c(N)ncnc54)C[C@@H]3OP(=O)(O)O)c2c1 in this work.

An IC50 [1] of 65.5 µM was found for Nc1ccn([C@H]2C[C@H](OP(=O)(O)OC[C@H]3O[C@@H](n4cnc5c(N)ncnc54)C[C@@H]3OP(=O)(O)O)[C@@H](COP(=O)(O)OCCCCCCNC(=O)c3ccc4c(c3)C(=O)c3cc(C(=O)NCCCCCCO)ccc3C4=O)O2)c(=O)n1 (stereo in doubt; 29) [listing 2 of 2 here] in this work.

An IC50 [1] greater than 340 µM was found for N=C(N)NCCCCCNc1ccn([C@H]2C[C@H](OP(=O)(O)OC[C@H]3O[C@@H](n4cnc5c(N)ncnc54)C[C@@H]3O)[C@@H](CO)O2)c(=O)n1 in this work.

An IC50 [1] greater than 100 µM was found for COc1ccc2nc3cc(Cl)ccc3c(NCCCCSP(=O)(O)O[C@H]3C[C@H](n4cnc5c(N)ncnc54)O[C@@H]3COP(=O)(O)O[C@H]3C[C@H](n4ccc(N)nc4=O)O[C@@H]3COP(=O)(O)O)c2c1 in this work.

An IC50 [1] of 786 µM was found for NCCN(CCN)CCCSP(=O)(O)OC[C@H]1O[C@@H](n2ccc(N)nc2=O)C[C@@H]1OP(=O)(O)OC[C@H]1O[C@@H](n2cnc3c(N)ncnc32)C[C@@H]1OP(=O)(O)O in this work.

An IC50 [1] of no less than 340 µM was found for Nc1ccn([C@H]2C[C@H](OP(=O)(O)O[C@H]3C[C@H](n4cnc5c(N)ncnc54)O[C@@H]3CO)[C@@H](CO)O2)c(=O)n1 in this work.

An IC50 [1] of no less than 340 µM was found for Nc1ccn([C@H]2C[C@H](O)[C@@H](COP(=O)(O)OC[C@H]3O[C@@H](n4cnc5c(N)ncnc54)C[C@@H]3O)O2)c(=O)n1 in this work.

An IC50 [1] of 100 µM and a Ratio IC50 [3] of 3 were found for NCCCCNP(=O)(O[C@H]1C[C@H](n2ccc(N)nc2=O)O[C@@H]1CO)O[C@H]1C[C@H](n2cnc3c(N)ncnc32)O[C@@H]1CO (stereo not given in full) in this work.

An IC50 [1] of 30 µM was found for Nc1ccn([C@H]2C[C@H](OP(=O)(O)OC[C@H]3O[C@@H](n4cnc5c(N)ncnc54)C[C@@H]3OP(=O)(O)O)[C@@H](COP(=O)(O)O[C@H]3C[C@H](OCCCc4ccc5c6cccc7cccc(c8cccc4c85)c76)O[C@@H]3CO)O2)c(=O)n1 in this work.
